Screens from PubChem.
Shown are actives, neighbours in structure and some others; about 2.2% of the full set was active somewhere.
PPC-1+TRAIL kill: compounds killing PPC-1 cancer cells with TRAIL present, primary screen, TRAIL potentiator project, ATPLite luminescence, uHTS; cell killing (% activity), % at 4 µM or 5 µM; PPC-1 cells + TRAIL, ATPLite viability luminescence; AID 1443, 2008; 220,000 compounds, 0.41% hits;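 active = cell killing above 50% in the first pass at 4 µM, then a duplicate retest at 5 µM averaging 50% or more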;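 also: plate controls were cells with TRAIL plus DMSO for no effect and medium-only wells lacking cells for full effect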
C8 TRAIL sens: viability loss with TRAIL in NB7+C8 cells, primary screen, TRAIL sensitizer project, cell-based, ATPlite luminescence | inhibition (viability loss, TRAIL sensitization), % at 10 µM | 360,000 compounds, 1% hits | AID 624354, 2012;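 active = compounds causing at least 50% loss of cell viability in the single-dose screen, relative to plate controls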
FLuc inh counter: firefly luciferase enzyme inhibitors, primary screen, artefact control for luciferase-based inhibitor screens, biochemical, luminescence, ATPLite. Luciferin 4-monooxygenase (Photinus pyralis), P08659. 10 min. inhibition, % at 10 µM. 200,000 compounds, 1.5% hits;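 active = inhibition above about 50% when tested at 10 µM, limit read from the data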
Target sequence (P08659 whole entry, looked up): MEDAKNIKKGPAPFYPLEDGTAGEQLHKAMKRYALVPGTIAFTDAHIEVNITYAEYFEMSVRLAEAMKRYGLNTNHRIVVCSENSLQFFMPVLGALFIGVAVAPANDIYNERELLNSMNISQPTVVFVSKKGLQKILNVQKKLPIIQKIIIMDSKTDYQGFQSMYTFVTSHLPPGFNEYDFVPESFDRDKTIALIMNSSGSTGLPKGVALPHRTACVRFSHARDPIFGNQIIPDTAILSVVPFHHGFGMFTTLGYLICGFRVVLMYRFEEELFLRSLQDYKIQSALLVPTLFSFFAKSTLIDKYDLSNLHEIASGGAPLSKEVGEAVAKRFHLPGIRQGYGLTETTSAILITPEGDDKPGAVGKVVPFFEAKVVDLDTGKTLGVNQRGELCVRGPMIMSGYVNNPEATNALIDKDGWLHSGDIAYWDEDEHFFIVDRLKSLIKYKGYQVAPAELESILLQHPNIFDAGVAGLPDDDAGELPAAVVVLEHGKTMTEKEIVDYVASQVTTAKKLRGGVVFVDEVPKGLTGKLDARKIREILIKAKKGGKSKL
FLuc stim CS: FLuc activators, initial screening, artefact control for FLuc-dependent activation tests, biochemical, ATPlite luminescence; ATPlite luciferase biochemical, 10 min; 0 = ATP-free wells, 1 = DMSO control; activation factor at 10 µM; 200,000 tested, under 10 active; Luciferin 4-monooxygenase (Photinus pyralis), P08659; AID 1027, 2008;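 active = luciferase activation factor, scaled between plate controls, of at least 2 with compound at 10 µM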
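System: Luciferase/luciferin detection reagent, cell-free biochemical luciferase assay | Medium: PBS buffer for ATP | Dosing: Test compounds dosed from 2 mM stocks in 100% DMSO | Timing: 10 min at ambient temperature | Signal: Luminescence measurement of luciferase light output | Evaluation: Luciferase activation, seen as luminescence increase over controls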
APP 5'UTR act: activators of APP 5'UTR luciferase reporter, primary screen, SH-SY5Y cells | SH-SY5Y APP 5'UTR luciferase reporter, luminescence; zero percent = DMSO vehicle wells | activation, % at 2 µM | 190,000 compounds, 1% hits | AID 1276, 2008;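 active = activation above a set limit, based on mean plus 3 SD of controls, cut at about 140% in these data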
NF-kB neuron act: activators of NF-kB expression in neurons, primary screen, cell-based, HTS; human neuronal cells, NF-kB reporter expression; active compounds read high; 190,000 compounds, 1.6% hits; fold change at 12.5 µM; in the data active = fold change above about 3.3
Numbers without * were called inactive; nt = no result given.

SMILES	PPC-1+TRAIL kill	C8 TRAIL sens	FLuc inh counter	FLuc stim CS	APP 5'UTR act	NF-kB neuron act
CCN(CC)c1ccc(NC(=O)Nc2cccc(C(C)=O)c2)cc1	41.6	32.2	51.8*	0.5	19.1	1.37
Cc1ccc(NCc2nnc(SCC(=O)O)n2-c2ccc(C)cc2)cc1	nt	-7.6	81.8*	0.2	-1.1	1.23
Clc1ccc2oc(-c3ccccn3)nc2c1	45.8	28.4	69.2*	0.3	123.9	3.09
COc1cc(OC)cc(-c2c(Sc3ccccc3)c3cc(-c4ccc(SC)cc4)ccc3n2C)c1	nt	17.5	nt	nt	nt	nt
Cc1ccc2nc(N3CCN(c4cccc(C)c4C)CC3)c3nnnn3c2c1	3.6	2.6	-6.6	1.1	-5.7	0.66
COc1cc(/C=N\NC(=O)c2ccc(=O)[nH]n2)cc(OC)c1OC	13.2	-8.1	-3.7	1	-10.2	3.55*
C=CCn1c(SCC(N)=O)nc2scc(-c3ccc(C)o3)c2c1=O	33.5	15.5	15.5	0.8	166.6*	2.75
COc1ccccc1C(=O)N1CCCC(C)(C(=O)NS(=O)(=O)C2CC2)C1 (centres undefined)	nt	0.3	nt	nt	nt	nt
COC(=O)c1ccc(COc2cc(O)c3c(c2)OC(C)(C)CC3=O)cc1	-6.5	-4.5	-0.1	1	13.2	1.29
O=C(Nc1ccc(F)cc1)C(c1ccnc2ccccc12)N1CCN(c2cccc(C(F)(F)F)n2)CC1 (centres undefined)	nt	11.3	nt	nt	nt	nt
COCCCn1cc(CN(C)C2CN(Cc3cn(CCCOC)nn3)S(=O)(=O)C2)nn1 (centres undefined)	nt	-5.2	nt	nt	nt	nt
CC(C)CC(COCc1ccc(C(F)(F)F)cc1)N1CCN(C(=O)c2ccc(C(F)(F)F)cc2)CCC1=O (centres undefined)	2.4	21.2	1.0	1	19.6	3.92*
O=C(NC(=S)Nc1ccc2c(c1)OCCO2)c1cccc2ccccc12	-6.6	1.4	-1.3	1	12.2	1.56
Clc1ccccc1-c1nc(-c2ccncc2)no1	19.2	2.5	nt	nt	nt	nt
COc1c(OC(C)=O)ccc(/C=C/c2ccc3cccc(OCc4ccccc4)c3n2)c1[N+](=O)[O-]	20.6	49.4*	18.1	0.8	37.0	1.02
Cc1ccc(-n2c(CNc3ccc(F)cc3)nnc2SCC(=O)O)cc1	0.2	7.2	-4.0	1	-8.5	1.14
Nc1ccc(O)cc1C(=O)OCC(=O)c1ccc(C2CCCCC2)cc1	30.9	4.2	28.0	0.7	-48.9	6.77*
CCCS(=O)(=O)NC(=O)C1(C)CCN(C(=O)c2ccccc2C(F)(F)F)C1 (centres undefined)	nt	2.3	nt	nt	nt	nt
Oc1ccc(C[C@H]2CNC(=S)N2CC2CCCN2C[C@H](Cc2ccccc2)N2C[C@H](Cc3ccc(O)cc3)N(CC3CCCCC3)C2=S)cc1 (some centres undefined)	nt	-16.4	nt	nt	nt	nt
CC1CN(Cc2ccccc2)c2ccccc2NC1=S (centres undefined)	51.6*	1.2	0.9	1	1.7	0.92
COc1ccc(S(=O)(=O)N2CCC[C@H]2C(=O)N2CCC[C@H]2C(=O)N[C@@H](C)c2ccccc2)cc1C	nt	-8.3	nt	nt	nt	nt
CN=c1scc(-c2ccc([N+](=O)[O-])cc2)n1/N=C/c1ccco1	4.5	5.5	8.3	0.9	196.4*	1.54
CC(C)Oc1cccc(-c2cc(C(=O)NC(=S)N(C)c3ccccc3C(=O)O)c3ccccc3n2)c1	27.5	33.1	64.0*	0.4	1.5	1.33
COCCNc1nc(-c2cc3ccccc3o2)cs1	12.8	44.9	62.3*	0.4	180.5*	8.13*
O=C(O)CCc1nc(-c2cccs2)no1	2.2	-11.6	-3.6	1	-1.9	1.07
SMILES	PPC-1+TRAIL kill	C8 TRAIL sens	FLuc inh counter	FLuc stim CS	APP 5'UTR act	NF-kB neuron act
CCc1ccc(Nc2nnc(SCC(=O)Nc3ccc(C(=O)O)cc3)s2)cc1	41.6	58.9*	nt	nt	nt	nt
CCN1C(=O)/C(=C/C=C2/SCCN2C)SC1=S	8.7	4.5	12.9	0.9	106.5	4.73*
CC(C)=CC(=O)Nc1ccc(Cl)cc1	3.2	-2.4	31.0	0.7	183.8*	3.3*
COc1ccccc1C(=O)COC(=O)c1cc(=O)[nH]c2ccccc12	nt	3.8	nt	nt	nt	nt
CC(=O)c1c(C)[nH]c(C(=O)OCCOc2ccccc2)c1C	23.8	17.5	30.5	0.7	212.0*	2.54
CNC(=O)Nc1ccc(Cl)cc1	-8.6	0.9	-3.4	1	-14.2	1.26
COc1ccc(-c2ccc(C(=O)NCc3ccc(N(C)C)cc3)c3occc23)c(C)c1	nt	13.7	nt	nt	nt	nt
Cc1ccc2nc3sc(C(=O)NCc4ccco4)c(N)c3cc2c1	9.5	20.7	50.0*	0.5	179.2*	3.66*
C/C(=N\NC(=O)c1csc(C)c1C)c1ccco1	41.1	54.9*	78.9*	0.2	78.4	3.72*
O=S(=O)(c1ccc(Br)cc1)N1CCN(c2ccc3nnc(-c4ccccc4)n3n2)CC1	-6.7	50.9*	-6.0	1.1	5.1	0.67
Cn1cc([N+](=O)[O-])c(C(=O)Nc2ccc(C(=O)N3CCCCC3)cc2)n1	-0.8	14.4	-3.2	1	-20.9	1.04
Nc1ccc2oc(-c3ccccn3)nc2c1	34.4	31.2	57.5*	0.4	42.5	0.93
O=C(N/N=C/c1ccco1)c1cccc(N2CCCC2=O)c1	-7.1	6.1	52.4*	0.5	16.6	1.58
CC(=O)N1CCc2cc(NC(=O)c3ccc(C)cc3)ccc21	37.1	40.7	73.3*	0.3	2.0	3.65*
Nc1sc(-c2ccccc2)cc1C(=O)N1CCN(c2ccccc2)CC1	nt	-3.0	nt	nt	nt	nt
CN(C)CCNC(=O)c1cccc(-c2cnc3c(NC=O)cc(/C=C/c4ccccc4)cn23)c1	nt	45.8	nt	nt	nt	nt
COc1cccc(/C=N/NC(=O)c2cc(-c3cccn3C)n[nH]2)c1O	30.1	54.8*	38.5	0.6	-32.8	2.05
Cc1ccc(S(=O)(=O)N2C3CC(c4ccccc4)N(S(=O)(=O)c4ccccc4Cl)CC3C(=O)C[C@H]2c2ccccc2)cc1 (some centres undefined)	nt	-5.0	nt	nt	nt	nt
COc1ccc(C(=O)CC(=O)c2ccccc2O)cc1	nt	5.0	nt	nt	nt	nt
C=CCn1c(C)cc(C(=O)COc2ncnc3sccc23)c1C	12.8	38.2	58.1*	0.4	181.7*	2.84
C=CCNc1ncnc2c1ncn2[C@H]1CN(Cc2cc(OC)c(OC)c(OC)c2)C[C@@H](CO)O1	nt	-17.2	nt	nt	nt	nt
Cc1ccc(C(=O)Nc2ccc3c(c2)ncn3C)cc1	11.1	27.0	41.1	0.6	139.5*	3.49*
O=C(COc1ccccc1)NNc1nc2c(F)cc(F)cc2s1	9.2	-11.9	-8.2	1.1	-2.7	1.34
O=C(Cn1c2ccccc2c(=O)c2ccccc21)N/N=C/c1cc([N+](=O)[O-])ccc1N1CCCCCC1	14.8	59.6*	-5.7	1.1	21.6	0.97
ON=Cc1ccnc2ccccc12	nt	-15.2	nt	nt	nt	nt
Cc1cc(/C=C2/C(=N)N3C(=NC2=O)SN=C3S(C)(=O)=O)c(C)n1-c1ccc(F)cc1	9.2	38.1	69.5*	0.3	35.6	1.87
CCOC(=O)N(C)c1c(CC)nc2c(OCc3ccccc3)cccn12	nt	-1.2	nt	nt	nt	nt
c1ccc(NNC2=NCCS2)cc1	nt	-9.8	nt	nt	nt	nt
COC(=O)C1C(=O)c2c([nH]c(C(=O)OC3CCCC3)c2C)CC1C (centres undefined)	37.4	47.1	55.5*	0.4	108.9	3.42*
N#Cc1cccc(C=C(C(=O)c2ccccc2)c2ccccc2)c1	nt	3.0	nt	nt	nt	nt
